Consider 73 sequences from the array DNA melting data of Ke et al. (doi:10.1101/2024.01.08.574731).

The nature of data set [1]: folding enthalpy; higher = less favourable; fluorescence melt of hairpins on a sequencing array, two-state fit. Particulars: sodium 0.088 M. The gist of the method:
(§1)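 Folding enthalpy and melting temperature were estimated with bootstrapped two-state fits and combined across four replicates by inverse-variance weighting, with fitted temperatures raised by 9.35 °C to match UV melts. The data were Cy3 fluorescence of library hairpins, with annealed Cy3 and quencher oligos, on a sequenced MiSeq flow cell in 50 mM Na-HEPES pH 8.0, 25 mM NaCl, imaged in 2.5 °C steps up to 60 °C and normalised to pre-quench Cy3 and control constructs.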

The nature of data set [2]: melting temperature; fluorescence melt of hairpins on a sequencing array, two-state fit, raised by 9.35 °C to match UV melts. The following applies: sodium 0.088 M. The method, boiled down:
as §1

As for GCAGTCGGAAACGACCGC ((.((((....)))).)), the folding enthalpy in data set [1] is -27.3 kcal/mol. For the same sequence, in data set [2], the Tm worked out at 52 °C.
With GCAGTCGGAAACGATTGC (((.(((....))).))), in data set [1], the folding enthalpy is -43.6 kcal/mol. In data set [2], the Tm was 54.4 °C.
The matching figures for GCAGTCTCGAAAGAGTGC (((..(((....)))))): -25.4 kcal/mol and 45.8 °C.
Consider GCAGTGCGAAAGCATCGC ((..(((....)))..)), for which, in data set [1], the folding enthalpy is -14.9 kcal/mol. In data set [2], the Tm is 55.2 °C.
GCAGTGCGAAAGCCCTGC ((((.((....)).)))): in data set [1], the folding enthalpy is -32.8 kcal/mol. The Tm in data set [2] stood at 61.8 °C.
As to GCAGTGCGAAAGCGATGC (((..((....))..))), in data set [1], the folding enthalpy is -30.6 kcal/mol. The Tm in data set [2] is 62.4 °C.
With GCAGTGCGAAAGCTCCGC ((.(.((....)).).)), the folding enthalpy in data set [1] was -11.9 kcal/mol. In data set [2], the Tm is 47.9 °C.
Taken in the same sequence, the figures for GCAGTGGAAACACTGC ((((((....)))))) were -32.9 kcal/mol and 68.5 °C.
The matching figures for GCAGTGGCGAAAGCCTGC (((..(((....)))))): -19.3 kcal/mol and 58.3 °C.
As to GCAGTGGGAAACTACTGC (((((.(....).))))), in data set [1], the folding enthalpy is -37.9 kcal/mol. Also, in data set [2], the Tm was 54.2 °C.
Taken in the same sequence, the figures for GCAGTTGAAAAACTGC ((((((....)))))) were -37.8 kcal/mol and 58.9 °C.
Taken in the same sequence, the figures for GCAGTTGGAAACAACTAC (.(((((....))))).) were -17.1 kcal/mol and 37.5 °C.
The matching figures for GCATAAGGAAACTTATGC (((((((....))))))): -39.1 kcal/mol and 54.7 °C.
Consider GCATACCGAAAGGTCTGC (((.(((....))).))), for which, in data set [1], the folding enthalpy was -33.5 kcal/mol. Further, the Tm in data set [2] was determined as 51.4 °C.
The matching figures for GCATACGAAAGTATGTGC ((((((....)))..))): -23 kcal/mol and 52.2 °C.
The matching figures for GCATACGCGAAAGCGTGC (((..(((....)))))): -10.8 kcal/mol and 48.7 °C.
Taken in the same sequence, the figures for GCATACGGAAACATATGC (((((.(....).))))) were -24.4 kcal/mol and 37 °C.
GCATACGGAAACGCATGC ((((.((....)).)))): the folding enthalpy in data set [1] is -34.5 kcal/mol. The Tm in data set [2] stood at 48.5 °C.
Consider GCATACGGAAACGTACGC ((.((((....)))).)), for which the folding enthalpy in data set [1] is -31.4 kcal/mol. Moreover, the Tm in data set [2] is 44.2 °C.
Take GCATACGGAAACGTATAC (.(((((....))))).): in data set [1], the folding enthalpy was -16.9 kcal/mol. In addition, in data set [2], the Tm came to 34.9 °C.
The matching figures for GCATACGGAAACGTGTGC (((.(((....))).))): -50.6 kcal/mol and 55 °C.
Regarding GCATAGCGAAAGCCTTGC (((..((....))..))), the folding enthalpy in data set [1] is -13.9 kcal/mol. Also, the Tm in data set [2] amounted to 36.9 °C.
The matching figures for GCATAGCGAAAGCGCTGC (((..((....))..))): -16.5 kcal/mol and 51.3 °C.
The matching figures for GCATAGCGAAAGCTAGGC ((.((((....)))).)): -27.1 kcal/mol and 67 °C.
Regarding GCATAGCGAAAGCTCAGC ((..(((....)))..)), in data set [1], the folding enthalpy was -14.3 kcal/mol. Further, the Tm in data set [2] stood at 30.6 °C.
Taken in the same sequence, the figures for GCATAGCGAAAGCTCCGC ((..(((....)))..)) were -8.77 kcal/mol and 32.6 °C.
In the case of GCATAGCGAAAGCTTAGC ((..(((....)))..)), the folding enthalpy in data set [1] is -16.2 kcal/mol. Besides, the Tm in data set [2] was determined as 41.6 °C.
The matching figures for GCATAGCGAAAGCTTGC (((.(((....)))))): -22.5 kcal/mol and 54.3 °C.
Taken in the same sequence, the figures for GCATAGCGAAAGCTTGGC ((..(((....)))..)) were -18.6 kcal/mol and 41.9 °C.
The matching figures for GCATAGGGAAACCCATGC ((((.((....)).)))): -29.9 kcal/mol and 45.5 °C.
Turning to GCATAGGGAAACCTATAC (.(((((....))))).), the folding enthalpy in data set [1] was -14.4 kcal/mol. Besides, in data set [2], the Tm came out at 27.8 °C.
The matching figures for GCATAGGGAAACTTATGC (((((.(....).))))): -29.2 kcal/mol and 41.6 °C.
On to GCATAGTCGAAAGACTGC (((..(((....)))))), for which, in data set [1], the folding enthalpy is -15.2 kcal/mol. Further, the Tm in data set [2] worked out at 43.1 °C.
Taken in the same sequence, the figures for GCATATGGAAACATATGC (((((((....))))))) were -41.6 kcal/mol and 56.3 °C.
Taken in the same sequence, the figures for GCATCACGAAAGTGCTGC (((.(((....))).))) were -44 kcal/mol and 52.4 °C.
Taken in the same sequence, the figures for GCATCACGAAAGTGTGC (((.(((....)))))) were -39.2 kcal/mol and 56 °C.
As to GCATCAGGAAACCGATGC (((((.(....).))))), in data set [1], the folding enthalpy was -33.4 kcal/mol. In addition, the Tm in data set [2] came to 50 °C.
The matching figures for GCATCAGGAAACTGATAC (.(((((....))))).): -18.7 kcal/mol and 34.2 °C.
GCATCAGGAAACTGATGC (((((((....))))))): the folding enthalpy in data set [1] was -46.9 kcal/mol. Moreover, the Tm in data set [2] was 67.1 °C.
GCATCCGAAAGGAATTGC ((((((....)))..))): the folding enthalpy in data set [1] is -20.2 kcal/mol. Moreover, in data set [2], the Tm amounted to 36.9 °C.
For GCATCCGAAAGGACATGC ((((((....)))..))), the folding enthalpy in data set [1] is -23.1 kcal/mol. Further, the Tm in data set [2] stood at 43.3 °C.
GCATCCGAAAGGAGTGC ((((((....))).))): the folding enthalpy in data set [1] is -22.5 kcal/mol. In addition, the Tm in data set [2] came out at 51.2 °C.
Regarding GCATCCGAAAGGATGTGC ((((((....)))..))), in data set [1], the folding enthalpy is -18.9 kcal/mol. In addition, the Tm in data set [2] was found to be 60.5 °C.
The matching figures for GCATCCGGAAACGGACAC (..((((....))))..): -12.7 kcal/mol and 21.6 °C.
As for GCATCGAAAGATGC (((((....))))), the folding enthalpy in data set [1] was -31.8 kcal/mol. Also, the Tm in data set [2] is 69.2 °C.
The matching figures for GCATCGCGAAAGCAAGGC ((.(.((....)).).)): -12.7 kcal/mol and 39.6 °C.
Taken in the same sequence, the figures for GCATCGCGAAAGCACTGC (((..((....))..))) were -14.7 kcal/mol and 38.5 °C.
Taken in the same sequence, the figures for GCATCGCGAAAGCCATGC ((((.((....)).)))) were -35.7 kcal/mol and 56.3 °C.
With GCATCGCGAAAGCCTTGC (((..((....))..))), the folding enthalpy in data set [1] was -16.7 kcal/mol. In addition, the Tm in data set [2] is 38.3 °C.
Regarding GCATCGCGAAAGCGCGGC ((..(((....)))..)), in data set [1], the folding enthalpy is -14.8 kcal/mol. Also, in data set [2], the Tm was determined as 44.7 °C.
In the case of GCATCGCGAAAGCGGCGC ((..(((....)))..)), the folding enthalpy in data set [1] is -21.2 kcal/mol. Also, the Tm in data set [2] came to 57.3 °C.
The matching figures for GCATCGCGAAAGCGTCGC ((..(((....)))..)): -11.5 kcal/mol and 42.1 °C.
The matching figures for GCATCGCGAAAGCTCTGC (((..((....))..))): -15.9 kcal/mol and 36.8 °C.
The matching figures for GCATCGGCGAAAGCCTGC (((..(((....)))))): -15.2 kcal/mol and 39.8 °C.
GCATCGGGAAACCGACAC (..((((....))))..): the folding enthalpy in data set [1] was -11.9 kcal/mol. Also, in data set [2], the Tm was 25.8 °C.
Taken in the same sequence, the figures for GCATCGGGAAACTGGTGC (((.(.(....).).))) were -29 kcal/mol and 42.7 °C.
The matching figures for GCATCTGGAAACAAATGC ((((.((....)).)))): -21.8 kcal/mol and 32.6 °C.
Turning to GCATCTGGAAACAGACGC ((.((((....)))).)), in data set [1], the folding enthalpy is -33 kcal/mol. The Tm in data set [2] is 44.2 °C.
As to GCATCTGGAAACAGATAC (.(((((....))))).), the folding enthalpy in data set [1] was -16.8 kcal/mol. In data set [2], the Tm was 36.3 °C.
Taken in the same sequence, the figures for GCATCTGGAAACAGGTGC (((.(((....))).))) were -40.5 kcal/mol and 52.2 °C.
In the case of GCATCTGGAAACGGATGC (((((.(....).))))), the folding enthalpy in data set [1] is -44.6 kcal/mol. Further, the Tm in data set [2] amounted to 53.8 °C.
Consider GCATGCGAAAGCAACTGC ((((((....)))..))), for which the folding enthalpy in data set [1] was -14.2 kcal/mol. The Tm in data set [2] was found to be 40.2 °C.
With GCATGCGGAAACACACGC ((.((.(....).)).)), in data set [1], the folding enthalpy is -10.2 kcal/mol. The Tm in data set [2] is 30.4 °C.
For GCATGCGGAAACACATGC (((((.(....).))))), in data set [1], the folding enthalpy was -42 kcal/mol. Moreover, the Tm in data set [2] came out at 49.7 °C.
Regarding GCATGCGGAAACGCACGC ((.((((....)))).)), in data set [1], the folding enthalpy was -25.7 kcal/mol. Besides, in data set [2], the Tm was 52.1 °C.
With GCATGCGGAAACGTATGC ((((.((....)).)))), the folding enthalpy in data set [1] was -41.4 kcal/mol. Besides, the Tm in data set [2] was 56.1 °C.
The matching figures for GCATGGCCGAAAGGCTGC (((..(((....)))))): -13.2 kcal/mol and 53.3 °C.
The matching figures for GCATGGCGAAAGCCACGC ((.((((....)))).)): -17.6 kcal/mol and 60.9 °C.
Regarding GCATGGCGAAAGCCCAGC ((..(((....)))..)), the folding enthalpy in data set [1] is -12 kcal/mol. For the same sequence, the Tm in data set [2] was found to be 46.3 °C.
With GCATGGCGAAAGCCCCGC ((..(((....)))..)), in data set [1], the folding enthalpy was -12.4 kcal/mol. In addition, the Tm in data set [2] worked out at 29.6 °C.
Turning to GCATGGCGAAAGCCCGGC ((..(((....)))..)), in data set [1], the folding enthalpy was -15.7 kcal/mol. Besides, in data set [2], the Tm amounted to 43.3 °C.
Consider GCATGGCGAAAGCCGCGC ((..(((....)))..)), for which the folding enthalpy in data set [1] is -19.7 kcal/mol. In addition, the Tm in data set [2] came out at 61.1 °C.
The matching figures for GCATGGCGAAAGCCGGGC ((..(((....)))..)): -17.7 kcal/mol and 60.4 °C.
